In ChEMBL document CHEMBL1138356, “Design and synthesis of human immunodeficiency virus entry inhibitors: sulfonamide as an isostere for the alpha-ketoamide group” (J Med Chem, 2007):

Key:
[1] = Cytotoxicity against human U87 cells expressing CD4 and CXCR4; format: cell-based, U-87MG ATCC
[2] = tested on: Human immunodeficiency virus 1; test: Antiviral activity against HIV1 pseudovirus in U87 cells expressing CD4 and CCR5 after 72 hrs by M33 pseudotyped assay; format: functional, organism-based, U-87MG ATCC; details: Human immunodeficiency virus 1, U-87 MG
Procedure, shortened: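 M33 pseudotyped viral attachment assay giving IC50 values. Specificity for HIV was judged by counter-screening against AMLV-pseudotyped virus at concentrations above 100× the M33 IC50.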

[3] = tested on: Human immunodeficiency virus; test: Antiviral activity against HIV 584.000063P1B by viral replication assay; format: functional, organism-based; details: Human immunodeficiency virus 1
[4] = tested on: Human immunodeficiency virus; test: Antiviral activity against HIV 584.000030 by viral replication assay; format: functional, organism-based; details: Human immunodeficiency virus 1
[5] = tested on: Human immunodeficiency virus; test: Antiviral activity against HIV 584.000016 by viral replication assay; details: Human immunodeficiency virus 1
[6] = tested on: Human immunodeficiency virus; test: Antiviral activity against HIV 589.000033 by viral replication assay; format: functional, organism-based; details: Human immunodeficiency virus 1
[7] = tested on: Human immunodeficiency virus; test: Antiviral activity against HIV 589.000821 by viral replication assay; format: functional, organism-based; details: Human immunodeficiency virus 1
[8] = tested on: Human immunodeficiency virus; test: Antiviral activity against HIV 589.000049 by viral replication assay; format: functional, organism-based; details: Human immunodeficiency virus 1
[9] = tested on: Human immunodeficiency virus; test: Antiviral activity against HIV 584.000039 by viral replication assay; format: functional, organism-based; details: Human immunodeficiency virus 1
[10] = tested on: Human immunodeficiency virus; test: Antiviral activity against HIV 208.000923 by viral replication assay; format: functional, organism-based; details: Human immunodeficiency virus 1
[11] = tested on: Human immunodeficiency virus; test: Antiviral activity against HIV 584.000241 by viral replication assay; format: functional, organism-based; details: Human immunodeficiency virus 1
[12] = tested on: Human immunodeficiency virus; test: Antiviral activity against HIV 584.000088 by viral replication assay; format: functional, organism-based; details: Human immunodeficiency virus 1
[13] = tested on: Human immunodeficiency virus; test: Antiviral activity against HIV 584.000220 by viral replication assay; format: functional, organism-based; details: Human immunodeficiency virus 1
[14] = tested on: Human immunodeficiency virus; test: Antiviral activity against HIV 584.000058 by viral replication assay; format: functional, organism-based; details: Human immunodeficiency virus 1

Structure (SMILES) | IC50 [2] [nM] | CC50 [1] [nM] | further results
COc1ncc(OC)c2c(C(=O)C(=O)N3CCN(C(=O)c4ccccc4)CC3)c[nH]c12 | 26 | > 40000 | 
COc1ccnc2[nH]cc(C(=O)C(=O)N3CCN(C(=O)c4ccccc4)C[C@H]3C)c12 | 8 | > 40000 | IC50 [3]: 37 nM; IC50 [4]: 31 nM; IC50 [5]: 40 nM; IC50 [6]: 28 nM; IC50 [7]: 2800 nM; IC50 [8]: 6 nM; IC50 [9]: 400 nM; IC50 [10]: 1400 nM; IC50 [11]: 118 nM; IC50 [12]: 14 nM; IC50 [13]: 4 nM; IC50 [14]: 58 nM
O=C(c1ccccc1)N1CCN(S(=O)(=O)c2c[nH]c3ncccc23)CC1 | 22000 | > 40000 | 
COc1ncc(OC)c2c(C(=O)C(=O)N3CCN(C(=O)c4ccccc4)C[C@H]3C)c[nH]c12 | 5 | > 40000 | 
C[C@@H]1CN(C(=O)c2ccccc2)CCN1C(=O)C(=O)c1c[nH]c2ncccc12 | 30 | > 40000 | 
CC1CN(C(=O)c2ccccc2)CCN1S(=O)(=O)c1c[nH]c2c(Cl)nccc12 (racemic) | 11000 | > 40000 | 
CC1CN(C(=O)c2ccccc2)CCN1S(=O)(=O)c1c[nH]c2c(-n3cncn3)nccc12 (racemic) | 200 | > 40000 | 
COCc1cn(-c2ncc(F)c3c(S(=O)(=O)N4CCN(C(=O)c5ccccc5)CC4C)c[nH]c23)nn1 (racemic) | 580 | > 40000 | 
CC1CN(C(=O)c2ccccc2)CCN1S(=O)(=O)c1c[nH]c2c(-n3cc(CN(C)C)nn3)nccc12 (racemic) | 1100 | > 40000 | 
Cc1cn(-c2nccc3c(S(=O)(=O)N4CCN(C(=O)c5ccccc5)CC4C)c[nH]c23)nn1 (racemic) | 860 | > 40000 | 
CC1CN(C(=O)c2ccccc2)CCN1S(=O)(=O)c1c[nH]c2c(-c3cc[nH]n3)nccc12 (racemic) | 140 | > 40000 | 
CC1CN(C(=O)c2ccccc2)CCN1S(=O)(=O)c1c[nH]c2c(-c3cccnc3)nccc12 (racemic) | 640 | > 40000 | 
CC1CN(C(=O)c2ccccc2)CCN1S(=O)(=O)c1c[nH]c2c(-c3nccs3)nccc12 (racemic) | 500 | > 40000 | 
COc1cc2c(S(=O)(=O)N3CCN(C(=O)c4ccccc4)CC3C)c[nH]c2cn1 (racemic) | > 40000 | > 40000 | 
CC1CN(C(=O)c2ccccc2)CCN1S(=O)(=O)c1c[nH]c2c(-n3cccn3)nccc12 (racemic) | 300 | > 40000 | 
CC1CN(C(=O)c2ccccc2)CCN1S(=O)(=O)c1c[nH]c2c(-n3ccnn3)nccc12 (racemic) | 54 | > 40000 | IC50 [3]: 460 nM; IC50 [4]: 267 nM; IC50 [5]: 513 nM; IC50 [6]: 492 nM; IC50 [7]: 330 nM; IC50 [8]: 46 nM; IC50 [9]: 1800 nM; IC50 [10]: 465 nM; IC50 [11]: 8 nM; IC50 [12]: 116 nM; IC50 [13]: 2 nM; IC50 [14]: 1400 nM
CC1CN(C(=O)c2ccccc2)CCN1S(=O)(=O)c1c[nH]c2c(-n3cncn3)ncc(F)c12 (racemic) | 80 | > 40000 | 
CC1CN(C(=O)c2ccc3[nH]ccc3c2)CCN1S(=O)(=O)c1c[nH]c2ncccc12 (racemic) | 4600 | > 40000 | 
CC1CN(C(=O)c2ccc3occc3c2)CCN1S(=O)(=O)c1c[nH]c2ncccc12 (racemic) | 10000 | > 40000 | 
CC1CN(C(=O)c2ccccc2)CCN1S(=O)(=O)c1c[nH]c2c(Cl)nc(Cl)cc12 (racemic) | > 40000 | > 40000 | 
CC1CN(C(=O)c2ccccc2)CCN1S(=O)(=O)c1c[nH]c2c(-n3ccnc3)nccc12 (racemic) | 160 | > 40000 | 
CC1CN(C(=O)c2ccccc2)CCN1S(=O)(=O)c1c[nH]c2c(-c3ccnc(N)n3)nccc12 (racemic) | 500 | > 40000 | 
CC1CN(C(=O)c2ccccc2)CCN1S(=O)(=O)c1c[nH]c2c(-c3ncon3)nccc12 (racemic) | 1240 | > 40000 | 
Cc1ncn(-c2nccc3c(S(=O)(=O)N4CCN(C(=O)c5ccccc5)CC4C)c[nH]c23)n1 (racemic) | 240 | > 40000 | 

Continued, in another order:

IC50 [2] [nM] | Structure (SMILES) | CC50 [1] [nM] | further results
860 | C[C@@H]1CN(C(=O)c2ccccc2)CCN1S(=O)(=O)c1c[nH]c2ncccc12 | > 40000 | 
3000 | C[C@@H]1CN(C(=O)c2cc3ccccc3o2)CCN1S(=O)(=O)c1c[nH]c2ncccc12 | > 40000 | 
3300 | C[C@@H]1CN(C(=O)c2ccccn2)CCN1S(=O)(=O)c1c[nH]c2ncccc12 | > 40000 | 
520 | C[C@@H]1CN(C(=O)c2csc(N)n2)CCN1S(=O)(=O)c1c[nH]c2ncccc12 | > 40000 | 
8400 | C[C@@H]1CN(C(=O)c2cccc(Cl)c2)CCN1S(=O)(=O)c1c[nH]c2ncccc12 | > 40000 | 
9100 | C[C@@H]1CN(C(=O)c2cnccn2)CCN1S(=O)(=O)c1c[nH]c2ncccc12 | > 40000 | 
2300 | Cc1ccc(C(=O)N2CCN(S(=O)(=O)c3c[nH]c4ncccc34)[C@H](C)C2)s1 | > 40000 | 
420 | C[C@@H]1CN(C(=O)c2csc(Br)n2)CCN1S(=O)(=O)c1c[nH]c2ncccc12 | > 40000 | 
1900 | Cc1csc(C(=O)N2CCN(S(=O)(=O)c3c[nH]c4ncccc34)[C@H](C)C2)c1 | > 40000 | 
2400 | C[C@@H]1CN(C(=O)c2ccn(C)n2)CCN1S(=O)(=O)c1c[nH]c2ncccc12 | > 40000 | 
4600 | CC1CN(C(=O)c2cccs2)CCN1S(=O)(=O)c1c[nH]c2ncccc12 (racemic) | > 40000 | 
12400 | Cc1ccc(C(=O)N2CCN(S(=O)(=O)c3c[nH]c4ncccc34)C(C)C2)cc1 (racemic) | > 40000 | 
12600 | CC1CN(C(=O)c2ccc3scnc3c2)CCN1S(=O)(=O)c1c[nH]c2ncccc12 (racemic) | > 40000 | 
5400 | CC1CN(C(=O)c2cnc3ccccc3n2)CCN1S(=O)(=O)c1c[nH]c2ncccc12 (racemic) | > 40000 | 
